Source: PubChem (several laboratories)
Only some compounds are listed: those with a hit (about 2.7% of all), similar ones and a draw of the others.
m5-HT2A agonist: mouse Htr2a agonists via beta-arrestin recruitment, primary screen, cell-based, luminescence; AID 624169, 2012; CHO-K1 mHTR2A beta-arrestin complementation; percent of 30 µM serotonin response; 0.66% of 360,000 active; activation, % at 7.6 µM; 5-hydroxytryptamine receptor 2A (Mus musculus), P35363;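 active = activation above a run cutoff, the mean activation of all tested compounds plus 3 SD, cut at about 14% in these data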;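 note: 0% = plate median of compound wells and 100% = 30 µM serotonin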
Target sequence (P35363 whole entry, looked up): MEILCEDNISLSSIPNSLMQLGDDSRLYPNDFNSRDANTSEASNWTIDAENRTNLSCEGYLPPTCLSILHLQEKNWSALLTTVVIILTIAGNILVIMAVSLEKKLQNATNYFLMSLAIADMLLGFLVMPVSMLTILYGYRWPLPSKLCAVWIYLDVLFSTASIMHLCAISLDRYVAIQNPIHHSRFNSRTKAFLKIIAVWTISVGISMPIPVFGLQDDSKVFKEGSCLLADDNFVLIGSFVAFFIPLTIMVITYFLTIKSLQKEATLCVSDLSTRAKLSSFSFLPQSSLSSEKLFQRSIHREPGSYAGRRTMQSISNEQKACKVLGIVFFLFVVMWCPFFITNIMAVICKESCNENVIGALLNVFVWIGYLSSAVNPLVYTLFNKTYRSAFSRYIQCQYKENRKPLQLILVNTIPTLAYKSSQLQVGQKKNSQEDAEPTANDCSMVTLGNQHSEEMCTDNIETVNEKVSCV
MC4R antag cAMP: MC4R antagonists of cAMP signaling, primary screen, cell-based, TR-FRET, antagonist arm of biased-ligand search | Melanocortin receptor 4 (Homo sapiens), P32245 | MC4R-expressing cells, MTII-stimulated cAMP, LANCE TR-FRET | inhibition, % at 6.5 µM | 0.48% of 360,000 active | AID 540295, 2011;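 active = inhibition above its plate's cutoff, the mean of tested wells on that plate plus 3 SD, cut at about 29% in these data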;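 note: 0% = Melanotan II alone and 100% = Melanotan II plus saturating MCL0020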
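System – human MC4R-expressing U2OS cells · Also added – Melanotan II · Dosing – one concentration, 6.5 µM nominal · Timing – 30-min compound, 1-h challenge, 1-h detection, room temperature · Measured by – Eu-cAMP/anti-cAMP TR-FRET, emission 671 nm · Replicates – singlicate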
PREPL inh: PREPL enzyme inhibitors, primary screen, biochemical, fluorescence polarization; Prolyl endopeptidase-like (Homo sapiens), Q4J6C6; recombinant PREPL, fluorescence polarization activity-based probe; inhibition, % at 5.96 µM; 0.68% of 320,000 active; AID 2751, 2010; in the data active = inhibition above about 43%;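 note: 0% = enzyme with DMSO and 100% = wells lacking enzyme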
Lipid droplet: inhibitors of hepatocyte lipid droplet formation, primary screen, imaging, high-throughput imaging, BODIPY stain; inhibition, % at 6.5 µM; AML12 mouse hepatocytes, oleate lipid droplets; AID 1656, 2009; 0.4% of 240,000 active;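 active = lipid droplet intensity inhibited by at least 50%, with more than 500 cells counted; inconclusive = wells with under 300 cells, treated as cytotoxic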
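Test system: AML12 mouse liver cells; schedule: overnight exposure; technique: high-content imaging of BODIPY-stained droplets and DAPI nuclei; read-out: % inhibition of corrected integrated BODIPY droplet signal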
NTR1 ag: agonists of human NTR1, primary screen, imaging, U2OS cells, beta-arrestin-GFP, high content. activation, % at 20 µM. NTR1-U2OS beta-arrestin-GFP spot imaging, agonist mode. 0.17% of 330,000 active. AID 493036, 2011;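 active = activation at or above 40% of the spot to cytoplasm intensity ratio, with at least 20 cells analyzed; inconclusive = wells under 20 cells, flagged as cytotoxic or low count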;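 note: 0% = DMSO without peptide and 100% = 100 nM NTR1 peptide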
MC4R barr agon: MC4R agonists recruiting beta-arrestin, primary screen, cell-based, luminescence, agonist arm of biased-ligand search. Melanocortin receptor 4 (Homo sapiens), P32245. U2OS MC4R beta-arrestin complementation; percent of melanotan II response, DMSO zero. activation, % at 8.9 µM. 0.98% of 360,000 active. AID 540308, 2011;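 active = activation above a per-plate cutoff, the mean activation of sample wells on that plate plus 3 SD, cut at about 8% in these data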
The depositor's hits bear a star; ? = inconclusive; / = not tested or not shown.

SMILES	m5-HT2A agonist	MC4R antag cAMP	PREPL inh	Lipid droplet	NTR1 ag	MC4R barr agon
Clc1ccc(OCc2nn3c(-c4ccccc4)nnc3s2)c(Cl)c1	2	12	-1	19	2	8.9*
N#C/C(=C\c1sc(N2CCOCC2)nc1-c1ccccc1)C(=O)Nc1cccc2ccccc12	/	/	/	56*	/	/
Cc1c(C(=O)OCC(=O)Nc2ccc(N3CCOCC3)cc2)oc2ccccc12	-1	-2	9	/	1	9.2*
Cc1ccccc1OCCCn1c(=O)sc2ccccc21	-4	4	-3	/	2	0
COc1ccc2cc([C@H](C)C(=O)O)ccc2c1	41*	3	1	-10	2	1
CC1(Oc2cccc(F)c2)CCN(Cc2ccc(-c3ccccn3)cc2)C1 (configuration not stated)	-6	10	/	/	/	8.6*
COc1ccc(C2=Nc3ccccc3N(C(=O)c3ccc4c(c3)OCO4)C2C(=O)Nc2c(C)cccc2C)cc1 (configuration not stated)	8	/	/	/	/	/
CC(=O)c1cc(Cc2csc(C(C)=O)c2)cs1	7	-6	53*	/	-1	0
N#CCOC(=O)[C@H](Cc1c[nH]c2ccccc12)NS(=O)(=O)c1ccc(Cl)cc1	6	34*	7	/	2	1
CC(=O)Nc1cc(-c2cccc(F)c2)cn2c(-c3ccccc3)cnc12	-7	0	/	/	/	9.4*
Cc1ccc(CNC(=O)c2ccc(N3CCC4(CC3)CC(c3ccccc3)=NO4)c(NC(=O)c3ccccc3)c2)cc1	2	3	-1	/	0	1
O=C(Nc1ccc(Cl)cc1)[C@@H]1[C@@H]2C(=O)N(c3ccc4ccccc4c3)C(=O)[C@@H]2[C@H]2C=CC=NN21	7	11	-26	12	2	0
CCN(CC)c1ccc(NC(=O)CSc2nc(C3CC3)nc3ccccc23)cc1C	1	-16	-4	7	1	8.9*
O=c1c(Cc2ccccc2)c(O)ccn1Cc1ccco1	3	-3	-1	-6	-1	-1
Cc1cccn2c(=O)c3cc(C(=O)NCCc4ccccc4)c(=N)n(Cc4ccco4)c3nc12	-5	-38	36	2	57*	0
Cn1c(C(=O)NCc2cccnc2)cc2sc(Cl)cc21	-6	-4	5	-10	4	-2
CCCn1ncc(CN2CCC(C(=O)Nc3cccc(-c4cccc(F)c4)c3)CC2)c1C	-10	-9	-20	-9	9	2
O=C(O)CSc1nc(C(F)(F)F)cc(=O)n1-c1ccccc1	17*	3	4	/	-2	0
Cc1ccccc1OCC(O)CN1CCN(c2ccc(Cl)cc2)CC1 (configuration not stated)	-14	8	23	2	2	8.2*
COc1ccc(N2C(=S)N=C(Nc3ccccc3)C23CCCCC3)cc1	-2	20	2	1	0	14*
O=C(c1ccc(Cl)cc1)c1c[nH]c(C(=O)NNc2cccc(Cl)n2)c1	1	-2	5	6	2	8.3*
COc1ccc(-c2ccc(CN3C(C)C(=O)N(Cc4cn(Cc5ccco5)nn4)CCS3(=O)=O)cc2)cc1 (configuration not stated)	0	3	/	/	/	-1
CC(=O)Cc1cc(O)c2ccccc2c1OC(=O)c1ccc(Br)cc1	0	-1	14	-2	0	17*
Cc1nn(CC(=O)NCc2ccccc2)c(=O)c2ccccc12	1	5	-5	/	0	-1
Cc1cc(C)n(-c2nnc(C)n2/N=C/c2ccccc2O)n1	7	4	-2	-3	1	-2
SMILES	m5-HT2A agonist	MC4R antag cAMP	PREPL inh	Lipid droplet	NTR1 ag	MC4R barr agon
O=S(=O)(Nc1nc2ccc(Cl)cc2s1)c1cccs1	9	23	1	-1	-1	2
C=C(C)C(O)CC/C(C)=C/Cc1c(O)ccc(C(=O)/C=C/c2ccc(O)cc2)c1O (configuration not stated)	-2	11	-3	/	25	9.6*
NC(N)=NS(=O)(=O)c1ccc(NC(=S)NC(=O)c2sc3ccccc3c2Cl)cc1	-5	17	5	-2	0	-1
Cc1ccc(S(=O)(=O)N(C)CC(=O)NCCCn2ccnc2)cc1	-3	-4	3	10	0	-1
Cc1cccc(NC(=O)c2nc[nH]c2C(=O)N2CCN(C(=O)OC(C)(C)C)CC2)c1	7	26	4	/	0	4
CCCc1cc(=O)oc2cc(C)cc(OCC(=O)N3CCC(C(N)=O)CC3)c12	0	20	-2	-7	-1	2
Cc1cc(Cl)nc(-c2ccccc2)n1	2	1	-4	16	0	-1
O=C(/C=C/c1ccc(OCCCF)cc1)NCc1ccc(Cl)c(Cl)c1	-2	9	-6	/	2	8.9*
CC(C)(C)C1=CC(=O)C(=O)C(C(C)(C)C)=C1	2	10	-9	2	-2	25*
CN1C(=O)/C(=C/c2cn(CC(=O)N3CCCCC3)c3ccccc23)c2ccccc21	/	/	45*	-18	19	/
CCN(CC)C(=O)CSc1nc2ccc(NC(=O)CSc3nnc(COc4ccccc4C)n3C)cc2s1	-4	5	-41	/	2	-1
N#C/C(=C/c1ccc(N2CCCCCC2)o1)c1cccc(F)c1	1	10	11	46	-4	8.7*
COc1ccc(-c2c[n+](CC(=O)c3ccccc3)c3n2CCCCC3)cc1	-2	0	22	-6	0	0
O=C(CSc1ccc(-c2ccc(-n3cccn3)cc2)nn1)Nc1ccccc1F	-3	2	4	/	10	11*
COC(=O)CCC(=O)OC1(C)C(=O)C2=CN(CCN3CCOCC3)C(c3ccc(OC)cc3)=CC2=C(Br)C1=O (configuration not stated)	/	/	33	20	-1	/
O=C(C#Cc1cccc([N+](=O)[O-])c1)c1ccccc1	-3	26	3	1	10	-3
